Experimental findings from ChEMBL document CHEMBL5223148, “Design, synthesis, and bioactivity evaluation of novel 1-(4-(benzylsulfonyl)-2-nitrophenyl) derivatives as potential anti-inflammatory agents against LPS-induced acute lung injury” (Bioorg Med Chem Lett, 2023) are described below.

The subject of assay [1] is Mus musculus. Kind of assay: Antiinflammatory activity in C57BL/6J mouse model of LPS-induced acute lung injury assessed as reduction in alveolar septa thickness at 20 mg/kg, po administered 30 mins prior to LPS treatment and measured after 6 hrs by H and E staining based assay. It counts as functional, organism-based. The conditions noted are these: time 6.5 hrs. The essentials: (§1)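 Oral pretreatment 30 min before intratracheal LPS at 5 mg/kg, with a saline sham group. Lungs harvested 6 h later. H&E-stained sections scored for alveolar septal thickness, pulmonary congestion, inflammatory infiltration and tissue destruction.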

The test system of assay [2] is Mus musculus. Nature of the assay: Antiinflammatory activity in C57BL/6J mouse model of LPS-induced acute lung injury assessed as reduction in TNF-alpha production in BALF at 20 mg/kg, po administered 30 mins prior to LPS treatment and measured after 6 hrs. Type of assay: functional, organism-based. The conditions noted are these: time 6.5 hrs. Put shortly:
(§2)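 Mice dosed orally 30 min before intratracheal LPS at 5 mg/kg; sham mice received a similar volume of saline. Animals sacrificed 6 h after LPS, and blood and BALF collected. TNF-α and IL-6 measured in serum and in BALF. Mean ± SEM, n = 8, compared with the LPS-only group.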

Assay [3] has as its system Mus musculus. Kind of assay: Antiinflammatory activity in C57BL/6J mouse model of LPS-induced acute lung injury assessed as reduction in pulmonary congestion at 20 mg/kg, po administered 30 mins prior to LPS treatment and measured after 6 hrs by H and E staining based assay. To be noted: time 6.5 hrs. Type of assay: functional, organism-based. Put shortly: as §1
Assay [4] relates to Mus musculus. Nature of the assay: Antiinflammatory activity in C57BL/6J mouse model of LPS-induced acute lung injury assessed as reduction in tissue destruction at 20 mg/kg, po administered 30 mins prior to LPS treatment and measured after 6 hrs by H and E staining based assay. To be noted: time 6.5 hrs. It counts as functional, organism-based. The essentials:
as §1

In assay [5] the test system is Mus musculus. Kind of assay: Antiinflammatory activity in C57BL/6J mouse model of LPS-induced acute lung injury assessed as reduction in p-p65 level at 20 mg/kg, po administered 30 mins prior to LPS treatment and measured after 6 hrs by immunohistochemical analysis. Type of assay: functional, organism-based. To be noted: time 6.5 hrs. Put shortly:
(§3)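 Oral pretreatment 30 min before intratracheal LPS at 5 mg/kg, with a saline sham group. Lungs taken at 6 h. Sections immunostained for F4/80 (macrophage marker) or for p-p65, counterstained with hematoxylin. Percentage of positive cells assessed.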

Assay [6] has as its system J774.A1. Nature of the assay: Antiinflammatory activity in mouse J774.A1 cells assessed as decrease in LPS-induced TNF-alpha secretion at 20 uM preincubated for 30 mins followed by LPS stimulation and measured after 24 hrs by ELISA. It counts as functional. Details: scale not given: the % may be the effect or the level left. The conditions noted are these: time 24.5 hrs. Put shortly:
(§4)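 J774A.1 macrophages pretreated 30 min with 20 μM compound, DMSO as negative control. Cells then stimulated with LPS at 0.5 μg/mL for 24 h. IL-6 and TNF-α in the culture medium measured by ELISA.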

Assay [7] deals with Mus musculus. Nature of the assay: Antiinflammatory activity in C57BL/6J mouse model of LPS-induced acute lung injury assessed as reduction in IL-6 production in serum at 20 mg/kg, po administered 30 mins prior to LPS treatment and measured after 6 hrs. It counts as functional, organism-based. To be noted: time 6.5 hrs. The essentials: as §2
Assay [8] concerns Mus musculus. Kind of assay: Antiinflammatory activity in C57BL/6J mouse model of LPS-induced acute lung injury assessed as reduction in neutrophil count in BALF at 20 mg/kg, po administered 30 mins prior to LPS treatment and measured after 6 hrs by Wright and Giemsa staining based analysis. To be noted: time 6.5 hrs. Type of assay: functional, organism-based. The essentials:
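Oral dosing 30 min before intratracheal LPS at 5 mg/kg, with a saline sham group. BALF collected at 6 h and neutrophils counted by Wright-Giemsa staining, given relative to control. Mean ± SEM, n = 8.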

Assay [9] relates to Mus musculus. Nature of the assay: Antiinflammatory activity in C57BL/6J mouse model of LPS-induced acute lung injury assessed as reduction in inflammatory infiltration at 20 mg/kg, po administered 30 mins prior to LPS treatment and measured after 6 hrs by H and E staining based assay. To be noted: time 6.5 hrs. It counts as functional, organism-based. The essentials:
as §1

For assay [10], the system named is J774.A1. Nature of the assay: Antiinflammatory activity in mouse J774.A1 cells assessed as decrease in LPS-induced IL-6 secretion at 20 uM preincubated for 30 mins followed by LPS stimulation and measured after 24 hrs by ELISA. It counts as functional. To be noted: time 24.5 hrs. Details: scale not given: the % may be the effect or the level left. The essentials: as §4

Assay [11] concerns J774.A1. Nature of the assay: Antiinflammatory activity in mouse J774.A1 cells assessed as decrease in LPS-induced IL-6 secretion preincubated for 30 mins followed by LPS stimulation and measured after 24 hrs by ELISA. Type of assay: functional, cell-based. The essentials:
(§5)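 J774A.1 cells pretreated 30 min across a concentration range, then challenged with LPS at 0.5 μg/mL for 24 h. Secreted IL-6 or TNF-α measured in the medium by ELISA, and IC50 taken from dose–response. Mean ± SEM of 3 independent experiments.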

Assay [12] relates to Mus musculus. Nature of the assay: Antiinflammatory activity in C57BL/6J mouse model of LPS-induced acute lung injury assessed as reduction in TNF-alpha production in serum at 20 mg/kg, po administered 30 mins prior to LPS treatment and measured after 6 hrs. Type of assay: functional, organism-based. The conditions noted are these: time 6.5 hrs. The essentials: as §2
Assay [13] relates to Mus musculus. Kind of assay: Antiinflammatory activity in C57BL/6J mouse model of LPS-induced acute lung injury assessed as reduction in […] infiltration at 20 mg/kg, po administered 30 mins prior to LPS treatment and measured after 6 hrs by F4/80 antibody staining based assay. Type of assay: functional, organism-based. To be noted: time 6.5 hrs. Put shortly: as §3

In assay [14] the test system is J774.A1. Nature of the assay: Antiinflammatory activity in mouse J774.A1 cells assessed as decrease in LPS-induced TNF-alpha secretion preincubated for 30 mins followed by LPS stimulation and measured after 24 hrs by ELISA. Type of assay: functional, cell-based. The essentials:
as §5
For orientation: An ELISA detects its analyte on a solid surface through an enzyme-linked reagent.

Assay [15] concerns Mus musculus. Nature of the assay: Antiinflammatory activity in C57BL/6J mouse model of LPS-induced acute lung injury assessed as reduction in IL-6 production in BALF at 20 mg/kg, po administered 30 mins prior to LPS treatment and measured after 6 hrs. Type of assay: functional, organism-based. The conditions noted are these: time 6.5 hrs. Put shortly: as §2

pIC50: −log10 of the molar value. Active and inactive are the calls of the source. No cut-off for these calls is given here.

Take `CCN1CCN(c2ccc(S(=O)(=O)Cc3cccc(OC)c3)cc2[N+](=O)[O-])CC1`: the result in the assay with Mus musculus [1], with Mus musculus [2], with Mus musculus [3], with Mus musculus [4], in the assay on Mus musculus [5] and in the assay on Mus musculus [7] was Active. The outcome with Mus musculus [8], in the assay on Mus musculus [9], in the assay on Mus musculus [12], in the assay with Mus musculus [13], in the assay with J774.A1 [14] (time 24.5 hrs) and in the assay on Mus musculus [15] was Active. Further, the Activity in the assay on J774.A1 [6] was 33.13%; in the assay on J774.A1 [10] it was 63.29%; in the assay on J774.A1 [11] (time 24.5 hrs), “Dose-Dependent Effect”. The pIC50 was 5.25 in the assay with J774.A1 [11] and 4.71 in the assay on J774.A1 [14].

In general, pIC50 refers to −log10 of the IC50, conventionally taken in molar units.
